Data published in ChEMBL document CHEMBL5329164, “Design, synthesis, and evaluation of BTK-targeting PROTACs with optimized bioavailability in vitro and in vivo” (RSC Med Chem, 2023).

Legend:
[1] = Stability in mouse liver microsomes assessed as half life at 1 uM preincubated for 10 mins followed by reaction initiation measured upto 60 mins in presence of NADPH; type: ADME, Microsome; conditions: time < 70 min
Summary of the method: (§1)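 Compound at 1 μM final was incubated with 0.5 mg/mL mouse, rat, dog, monkey or human liver microsomes in 100 mM PBS, pH 7.4, with 1 mM NADPH at 37 °C after a 10 min preincubation. Reactions were stopped at 0, 5, 15, 30 and 60 min with ice-cold acetonitrile containing tolbutamide. Supernatants were taken for bioanalysis.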

[2] = Stability in dog liver microsomes assessed as intrinsic clearance measured per mg protein at 1 uM preincubated for 10 mins followed by reaction initiation measured upto 60 mins in presence of NADPH; type: ADME, Canis lupus familiaris, Microsome; conditions: time < 70 min, read-out: CLH; summary of the method: as §1
[3] = Half life in BALB/c mouse at 2 mg/kg, iv measured for 24 hrs by LCMS analysis; type: ADME, organism-based; conditions: in vivo
Summary of the method: (§2)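 Male Balb/c mice, 9 per group, dosed intravenously at 2 mg/kg. Blood was drawn into EDTA-K2 tubes at 0.083, 0.25, 0.5, 1, 2, 4, 6, 8 and 24 h. Plasma was separated by centrifugation at 2000 g for 10 min and precipitated with acetonitrile containing tolbutamide internal standard. Analysis was by LC-MS on a polar C18 column with a water/acetonitrile 0.1% formic acid gradient.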

[4] = Half life in BALB/c mouse at 5 mg/kg, po measured for 24 hrs by LCMS analysis; type: ADME, organism-based; conditions: in vivo
Summary of the method: (§3)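 Male Balb/c mice, 9 per group, dosed intragastrically at 5 mg/kg; the same compounds were also given iv at 2 mg/kg. Blood was drawn into EDTA-K2 tubes at 0.25, 0.5, 1, 2, 4, 6, 8 and 24 h. Plasma proteins were precipitated with acetonitrile containing tolbutamide. Quantification was by LC-MS on a C18 column with a formic acid water/acetonitrile gradient.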

[5] = Clearance in BALB/c mouse at 2 mg/kg, iv measured for 24 hrs by LCMS analysis; type: ADME, organism-based; conditions: in vivo; summary of the method: as §2
[6] = Stability in monkey liver microsomes assessed as half life at 1 uM preincubated for 10 mins followed by reaction initiation measured upto 60 mins in presence of NADPH; type: ADME, Macaca mulatta, Microsome; conditions: rhesus monkey, time < 70 min; summary of the method: as §1
[7] = Cmax in BALB/c mouse at 5 mg/kg, po measured for 24 hrs by LCMS analysis; type: ADME, organism-based; parameters: dose 5 mg/kg, time 24 hrs, route po; conditions: in vivo; summary of the method: as §3
[8] = AUClast in BALB/c mouse at 5 mg/kg, po measured for 24 hrs by LCMS analysis; type: ADME, organism-based; parameters: dose 5 mg/kg, time 24 hrs, route po; conditions: in vivo; summary of the method: as §3
[9] = Stability in rat liver microsomes assessed as intrinsic clearance measured per mg protein at 1 uM preincubated for 10 mins followed by reaction initiation measured upto 60 mins in presence of NADPH; type: ADME, Microsome; conditions: time < 70 min, read-out: CLH; summary of the method: as §1
[10] = Apparent permeability across basal to apical side in MDCK-II cells at 10 uM measured for 120 mins by LC-MS/MS analysis; type: ADME, cell-based, Canis lupus familiaris; conditions: dog
Summary of the method: (§4)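 MDCK monolayers were grown on Transwell inserts (5 x 10^4 cells/cm²) and used at day 5. Compound at 10 μM in HBSS with 10 mM Hepes, pH 7.40, was dosed apically or basolaterally and incubated at 37±1 °C. Lucifer yellow passage below 1% confirmed monolayer integrity.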

[11] = AUClast in BALB/c mouse at 2 mg/kg, iv measured for 24 hrs by LCMS analysis; type: ADME, organism-based; parameters: time 24 hrs, dose 2 mg/kg, route iv; conditions: in vivo; summary of the method: as §2
[12] = Stability in mouse liver microsomes assessed as intrinsic clearance measured per mg protein at 1 uM preincubated for 10 mins followed by reaction initiation measured upto 60 mins in presence of NADPH; type: ADME, Microsome; conditions: time < 70 min, read-out: CLH; summary of the method: as §1
[13] = Tmax in BALB/c mouse at 5 mg/kg, po measured for 24 hrs by LCMS analysis; type: ADME, organism-based; conditions: in vivo; summary of the method: as §3
[14] = Stability in monkey liver microsomes assessed as intrinsic clearance measured per mg protein at 1 uM preincubated for 10 mins followed by reaction initiation measured upto 60 mins in presence of NADPH; type: ADME, Macaca mulatta, Microsome; conditions: rhesus monkey, time < 70 min, read-out: CLH; summary of the method: as §1
[15] = Apparent permeability across apical to basal side in MDCK-II cells assessed as compound recovery at 10 uM measured for 120 mins by LC-MS/MS analysis; type: ADME, cell-based, Canis lupus familiaris; conditions: dog, read-out: Drug recovery
Summary of the method: as §4, with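 “°C. Receiver and donor samples were taken at 120 min and quantified by LC-MS/MS against an internal standard.” for “°C.”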

[16] = Apparent permeability across basal to apical side in MDCK-II cells assessed as compound recovery at 10 uM measured for 120 mins by LC-MS/MS analysis; type: ADME, cell-based, Canis lupus familiaris; conditions: dog, read-out: Drug recovery
Summary of the method: as §4, with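 “°C. Receiver and donor samples were taken at 120 min and quantified by LC-MS/MS against an internal standard.” for “°C.”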

[17] = Apparent volume of distribution in BALB/c mouse at 2 mg/kg, iv measured for 24 hrs by LCMS analysis; type: ADME, organism-based; conditions: in vivo, read-out: Vz; summary of the method: as §2
[18] = Stability in human liver microsomes assessed as intrinsic clearance measured per mg protein at 1 uM preincubated for 10 mins followed by reaction initiation measured upto 60 mins in presence of NADPH; type: ADME, Microsome; conditions: time < 70 min, read-out: CLH; summary of the method: as §1
[19] = Stability in dog liver microsomes assessed as half life at 1 uM preincubated for 10 mins followed by reaction initiation measured upto 60 mins in presence of NADPH; type: ADME, Canis lupus familiaris, Microsome; conditions: time < 70 min; summary of the method: as §1
[20] = Oral bioavailability in BALB/c mouse at 5 mg/kg measured for 24 hrs by LCMS analysis; type: ADME, organism-based; conditions: in vivo; summary of the method: as §3
[21] = Stability in human liver microsomes assessed as half life at 1 uM preincubated for 10 mins followed by reaction initiation measured upto 60 mins in presence of NADPH; type: ADME, Microsome; conditions: time < 70 min; summary of the method: as §1
[22] = Apparent permeability across apical to basal side in MDCK-II cells at 10 uM measured for 120 mins by LC-MS/MS analysis; type: ADME, cell-based, Canis lupus familiaris; conditions: dog; summary of the method: as §4
[23] = Stability in rat liver microsomes assessed as half life at 1 uM preincubated for 10 mins followed by reaction initiation measured upto 60 mins in presence of NADPH; type: ADME, Microsome; conditions: time < 70 min; summary of the method: as §1
[24] = molecular target: T1, Protein cereblon/Tyrosine-protein kinase BTK (Homo sapiens) (UniProt Q06187+Q96SW2); test: PROTAC activity at CRBN/ BTK in human Ramos cells assessed as induction of BTK degradation at 300 nM incubated for 24 hrs by immunoblot analysis relative to control; type: cell-based
T1 sequence (Q06187 2-659 limits assumed): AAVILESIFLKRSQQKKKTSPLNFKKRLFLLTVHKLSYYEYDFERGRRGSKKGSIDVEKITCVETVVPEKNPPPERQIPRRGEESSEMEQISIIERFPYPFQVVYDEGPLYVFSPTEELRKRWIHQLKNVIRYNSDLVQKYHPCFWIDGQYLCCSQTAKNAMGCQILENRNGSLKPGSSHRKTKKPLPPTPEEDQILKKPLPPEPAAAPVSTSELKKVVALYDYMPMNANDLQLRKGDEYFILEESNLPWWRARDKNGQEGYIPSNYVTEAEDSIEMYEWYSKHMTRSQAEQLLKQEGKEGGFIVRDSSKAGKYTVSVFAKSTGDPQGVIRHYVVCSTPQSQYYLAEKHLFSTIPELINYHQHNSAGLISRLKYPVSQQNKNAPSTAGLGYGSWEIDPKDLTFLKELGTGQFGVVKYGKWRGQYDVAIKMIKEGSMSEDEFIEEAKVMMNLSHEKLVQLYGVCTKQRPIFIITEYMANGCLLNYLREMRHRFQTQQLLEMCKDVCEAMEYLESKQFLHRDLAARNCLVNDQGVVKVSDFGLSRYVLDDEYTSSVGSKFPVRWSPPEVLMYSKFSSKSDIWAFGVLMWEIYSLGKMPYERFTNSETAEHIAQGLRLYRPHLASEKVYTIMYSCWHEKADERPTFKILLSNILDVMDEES
T1 sequence (Q96SW2 whole entry partner): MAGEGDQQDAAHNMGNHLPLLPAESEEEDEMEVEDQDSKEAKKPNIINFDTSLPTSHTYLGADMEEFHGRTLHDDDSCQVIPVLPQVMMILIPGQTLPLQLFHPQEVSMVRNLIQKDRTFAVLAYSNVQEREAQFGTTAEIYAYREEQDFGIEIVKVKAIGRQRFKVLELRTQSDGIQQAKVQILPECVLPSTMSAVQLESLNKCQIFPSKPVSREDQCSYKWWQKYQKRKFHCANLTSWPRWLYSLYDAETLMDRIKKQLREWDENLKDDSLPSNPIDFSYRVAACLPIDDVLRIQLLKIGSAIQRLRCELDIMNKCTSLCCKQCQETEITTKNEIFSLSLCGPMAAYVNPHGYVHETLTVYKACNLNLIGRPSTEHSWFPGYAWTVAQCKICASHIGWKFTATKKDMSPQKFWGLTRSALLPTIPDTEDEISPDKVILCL
Summary of the method: (§5)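 Ramos cells in supplemented RPMI 1640 were plated at 3×10^5 cells/well and treated with compound for 24 h. Lysates in SDS sample buffer were heated at 100 °C for 15 min and run on 10% SDS-PAGE, then transferred to PVDF. Membranes were probed overnight at 4 °C for BTK, GSPT1 and β-actin.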

[25] = molecular target: T1, Protein cereblon/Tyrosine-protein kinase BTK (Homo sapiens); test: PROTAC activity at CRBN/ BTK in human Ramos cells assessed as induction of BTK degradation at 100 nM incubated for 24 hrs by immunoblot analysis relative to control; type: cell-based; summary of the method: as §5
[26] = molecular target: T1, Protein cereblon/Tyrosine-protein kinase BTK (Homo sapiens); test: PROTAC activity at CRBN/ BTK in human Ramos cells assessed as induction of BTK degradation at 250 nM incubated for 24 hrs by immunoblot analysis relative to control; type: cell-based; summary of the method: as §5
[27] = molecular target: T1, Protein cereblon/Tyrosine-protein kinase BTK (Homo sapiens); test: PROTAC activity at CRBN/ BTK in human Ramos cells assessed as induction of BTK degradation at 500 nM incubated for 24 hrs by immunoblot analysis relative to control; type: cell-based; summary of the method: as §5

Compound: Nc1ncnc2c1c(-c1ccc(Oc3ccccc3)cc1)nn2C1CCN(C(=O)Cc2ccc(Nc3ccc4c(c3)CN(C3CCC(=O)NC3=O)C4=O)cc2)CC1 (stereo not drawn)
- half-life at 1 µM [1]: 13 min
- microsomal CLint at 1 µM [2]: 48.7 µL/min/mg
- half-life [3]: 296 min
- half-life [4]: 87 min
- clearance [5]: 4.08 mL/min/kg
- half-life at 1 µM [6]: 8.91 min
- Cmax [7]: 83.2 ng/mL
- AUC(0-t) at 24 h [8]: 103 ng·h/mL
- microsomal CLint at 1 µM [9]: 55.9 µL/min/mg
- Papp B→A at 2 h, 10 µM [10]: 0.25 ×10⁻⁶ cm/s
- AUC(0-t) at 24 h [11]: 8120 ng·h/mL
- microsomal CLint at 1 µM [12]: 107 µL/min/mg
- Tmax [13]: 30 min
- microsomal CLint at 1 µM [14]: 156 µL/min/mg
- recovery at 2 h, 10 µM [15]: 98.5%
- recovery at 2 h, 10 µM [16]: 101%
- Vd [17]: 1.74 L/kg
- microsomal CLint at 1 µM [18]: 147 µL/min/mg
- half-life at 1 µM [19]: 28.5 min
- bioavailability [20]: 0.51%
- half-life at 1 µM [21]: 9.46 min
- Papp A→B at 2 h, 10 µM [22]: 0.003 ×10⁻⁶ cm/s
- half-life at 1 µM [23]: 24.8 min

Compound: Nc1ncnc2c1c(-c1ccc(Oc3ccccc3)cc1)nn2[C@@H]1CCCN(C(=O)Cc2ccc(Nc3ccc4c(c3)CN(C3CCC(=O)NC3=O)C4=O)cc2)C1 (stereo partly drawn)
- half-life at 1 µM [1]: 12.1 min
- microsomal CLint at 1 µM [2]: 60.3 µL/min/mg
- half-life [3]: 309 min
- half-life [4]: 68.4 min
- clearance [5]: 5.17 mL/min/kg
- half-life at 1 µM [6]: 10 min
- Cmax [7]: 364 ng/mL
- AUC(0-t) at 24 h [8]: 357 ng·h/mL
- microsomal CLint at 1 µM [9]: 95 µL/min/mg
- Papp B→A at 2 h, 10 µM [10]: 0.071 ×10⁻⁶ cm/s
- AUC(0-t) at 24 h [11]: 6400 ng·h/mL
- microsomal CLint at 1 µM [12]: 115 µL/min/mg
- Tmax [13]: 30 min
- microsomal CLint at 1 µM [14]: 139 µL/min/mg
- recovery at 2 h, 10 µM [15]: 107%
- recovery at 2 h, 10 µM [16]: 101%
- Vd [17]: 2.31 L/kg
- microsomal CLint at 1 µM [18]: 96.2 µL/min/mg
- half-life at 1 µM [19]: 23 min
- bioavailability [20]: 2.23%
- half-life at 1 µM [21]: 14.4 min
- Papp A→B at 2 h, 10 µM [22]: 0.001 ×10⁻⁶ cm/s
- half-life at 1 µM [23]: 14.6 min

Compound: Nc1ncnc2c1c(-c1ccc(Oc3ccccc3)cc1)nn2[C@@H]1CCCN(C(=O)N2CC3(C2)CN(c2ccc4c(c2)C(=O)N(C2CCC(=O)NC2=O)C4=O)C3)C1 (stereo partly drawn)
- Activity [24]: 24.5%
- Activity [25]: 23.1%

Compound: COCCc1ccc(OCC(O)CNC(C)C)cc1 (stereo not drawn) [METOPROLOL]
- Papp B→A at 2 h, 10 µM [10]: 11.3 ×10⁻⁶ cm/s
- recovery at 2 h, 10 µM [15]: 97.1%
- recovery at 2 h, 10 µM [16]: 95.9%
- Papp A→B at 2 h, 10 µM [22]: 21.1 ×10⁻⁶ cm/s

Compound: Nc1ncnc2c1c(-c1ccc(Oc3ccccc3)cc1)nn2[C@@H]1CCCN(C(=O)c2ccc(-c3ccc(Nc4ccc5c(c4)C(=O)N(C4CCC(=O)NC4=O)C5=O)cc3)cc2)C1 (stereo partly drawn)
- Activity [26]: 38.4%
- Activity [27]: 38.8%

Compound: Nc1ncnc2c1c(-c1ccc(Oc3ccccc3)cc1)nn2[C@@H]1CCCN(C(=O)c2ccc(Nc3ccc4c(c3)C(=O)N(C3CCC(=O)NC3=O)C4=O)cc2)C1 (stereo partly drawn)
- Activity [24]: 20.1%
- Activity [25]: 18.2%

Compound: Nc1ncnc2c1c(-c1ccc(Oc3ccccc3)cc1)nn2[C@@H]1CCCN(C(=O)N2CCN(c3ccc4c(c3)C(=O)N(C3CCC(=O)NC3=O)C4=O)CC2)C1 (stereo partly drawn)
- Activity [24]: 79.7%
- Activity [25]: 78.4%
